ChEMBL document CHEMBL4219061, “Structure-activity relationships of cryptopleurine analogs with E-ring modifications as anti-hepatitis C virus agents” (Bioorg Med Chem, 2018)
The source made the active and inactive calls. The rule behind the calls is not given here.

Columns and labels:
[1] = Therapeutic index, ratio of IC50 for human Huh-luc/neo-ET cells to EC50 for HCV genotype 1b con1; format: toxicity; conditions: Huh-luc/neo-ET cells (HCV genotype 1b con1), read-out: Ratio IC50/EC50
HepG2 2.2.15 [2] = test: Cytotoxicity against human HepG2(2.2.15) cells assessed as cell growth inhibition; format: cell-based
Outline: (§1)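 Cell growth measured against DMSO vehicle in HepG2.2.15 cells (MEME, 10% FCS, 50 µg/ml kanamycin) or in Huh-luc/neo-ET cells. IC50 = concentration giving 50% inhibition of cell growth. Mean ± SD of three independent experiments.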

Hepatitis B virus = test: Antiviral activity against HBV infected in human HepG2(2.2.15) cells assessed as inhibition of viral DNA level after 6 days by Southern blot analysis; format: functional; conditions: HepG2 2.2.15, 144 h
Outline: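 HepG2.2.15 cells (HBV genome integrated; MEME, 10% FCS, kanamycin) seeded ~5 × 10^5 per well and grown 6 days, then given compound for 6 days with fresh medium every other day. Total DNA (20 μg) run on 1% agarose, blotted, hybridized overnight at 65 °C with 32P-labeled full-length HBV probe; read by film or PhosphorImager.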

Hepatitis C virus = test: Antiviral activity against HCV genotype 1b con1 infected in human Huh-luc/neo-ET cells assessed as inhibition of viral replication after 72 hrs; format: functional, organism-based, Hepacivirus hominis; conditions: isolate Con1, Huh-luc/neo-ET
Outline: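 Firefly-luciferase reporter in the Con1 genotype 1b subgenomic replicon used to follow HCV replication in Huh-luc/neo-ET cells, tested without G418 (routinely kept in DMEM, 10% FBS, 1 mM nonessential amino acids, 250 µg/ml G418, 37 °C, 5% CO2). Luciferase read on a plate reader. EC50 = concentration giving 50% inhibition of replication versus DMSO vehicle. Mean ± SD of three independent experiments.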

[3] = Cytotoxicity against human Huh-luc/neo-ET cells assessed as cell growth inhibition; format: cell-based; outline: as §1
[4] = molecular target: Heat shock cognate 71 kDa protein (Homo sapiens) (UniProt P11142); test: Displacement of biotinylated-rac-cryptopleurine from recombinant HSC70 (unknown origin) […] by Western blot analysis
Sequence of Heat shock cognate 71 kDa protein (Homo sapiens) (P11142 2-646 limits assumed): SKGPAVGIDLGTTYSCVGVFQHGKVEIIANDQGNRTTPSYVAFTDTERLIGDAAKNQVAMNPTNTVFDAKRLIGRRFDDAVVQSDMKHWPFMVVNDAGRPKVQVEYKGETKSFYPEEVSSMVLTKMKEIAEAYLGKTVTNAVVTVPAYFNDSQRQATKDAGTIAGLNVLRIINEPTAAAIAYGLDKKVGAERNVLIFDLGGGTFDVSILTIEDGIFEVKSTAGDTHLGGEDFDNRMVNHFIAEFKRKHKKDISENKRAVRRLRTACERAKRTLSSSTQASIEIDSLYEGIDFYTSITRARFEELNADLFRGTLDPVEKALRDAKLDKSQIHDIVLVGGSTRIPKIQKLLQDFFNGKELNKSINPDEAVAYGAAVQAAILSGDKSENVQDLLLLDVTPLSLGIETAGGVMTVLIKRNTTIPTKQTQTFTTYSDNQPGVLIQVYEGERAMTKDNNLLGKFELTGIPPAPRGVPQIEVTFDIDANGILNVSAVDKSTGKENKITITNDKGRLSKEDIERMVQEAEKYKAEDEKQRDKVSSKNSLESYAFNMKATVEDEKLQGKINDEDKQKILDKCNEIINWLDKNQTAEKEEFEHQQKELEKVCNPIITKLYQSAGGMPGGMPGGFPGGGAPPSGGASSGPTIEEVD
Outline: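 Biotinylated rac-cryptopleurine loaded overnight at room temperature onto streptavidin resin in 50% DMSO/50% protein-binding buffer (20 mM Hepes pH 7.9, 100 mM NaCl, 0.5% NP-40, 6 mM MgCl2). Resin washed, then incubated 2 h at room temperature with recombinant His-Hsc70 (E. coli BL21(DE3)pLysS, Ni-NTA purified) in 2.5% BSA. Bound Hsc70 eluted with buffer alone or with compound.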

[5] = molecular target: Heat shock cognate 71 kDa protein (Homo sapiens) (UniProt P11142); test: Allosteric regulation of recombinant HSC70 (unknown origin) ATPase activity assessed as increase in ADP production at 10 uM after 10 mins in presence of HCV wild type poly U/UC RNA by HPLC analysis
Outline: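 Recombinant Hsc70 (0.25 μM) incubated with compound at 10 μM plus ATP and 0.5 μM HCV wild-type poly U/UC RNA in MOPS buffer pH 7.4 (Mg(OAc)2, KOAc, DTT, BSA), 37 °C, 10 min. Stopped with TCA (15% final), extracted with trichlorotrifluoroethane:trioctylamine, ADP quantified by HPLC against standard curve on same column. Mean ± SD, three experiments.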

[6] = molecular target: Heat shock cognate 71 kDa protein (Homo sapiens) (UniProt P11142); test: Induction of HSC70 chaperone activity in human Huh-luc/neo-ET cells assessed as reduction in HCV RNA NS5A protein expression at 6 nM after 24 hrs; format: cell-based
Outline: (§2)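 Huh-luc/neo-ET replicon cells (HCV 1b Con1, DMEM, 10% FBS) transiently transfected with FLAG-CHIP plasmid or empty vector, then treated 24 h with compound. HCV RNA, NS3 and NS5A protein levels measured. Representative of more than two independent experiments; two-tailed Student's t-test, p < .05.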

[7] = molecular target: Heat shock cognate 71 kDa protein (Homo sapiens) (UniProt P11142); test: Induction of HSC70 chaperone activity in human Huh-luc/neo-ET cells co-transfected with FLAG-tagged CHIP assessed as reduction in HCV RNA NS5A protein expression at 6 nM after 24 hrs; format: cell-based; outline: as §2
[8] = molecular target: Heat shock cognate 71 kDa protein (Homo sapiens) (UniProt P11142); test: Induction of HSC70 chaperone activity in human Huh-luc/neo-ET cells assessed as reduction in HCV RNA NS3 protein expression at 6 nM after 24 hrs; format: cell-based; outline: as §2
[9] = molecular target: Heat shock cognate 71 kDa protein (Homo sapiens) (UniProt P11142); test: Induction of HSC70 chaperone activity in human Huh-luc/neo-ET cells co-transfected with FLAG-tagged CHIP assessed as reduction in HCV RNA NS3 protein expression at 6 nM after 24 hrs; format: cell-based; outline: as §2
[10] = molecular target: Heat shock cognate 71 kDa protein (Homo sapiens) (UniProt P11142); test: Induction of HSC70 (unknown origin) chaperone activity assessed as reactivation of guanidine-denatured luciferase at 10 uM in presence of human recombinant CHIP by luciferase reporter gene assay
Huh-luc/neo-ET = test: Effect on HSC70 expression in human Huh-luc/neo-ET cells at 6 nM measured up to 72 hrs by Western blot analysis
[11] = Effect on […] CHIP expression in human Huh-luc/neo-ET cells at 6 nM after 24 hrs; format: ADME, cell-based; conditions: 0.006 µM
HepG2 2.2.15 [12] = test: Effect on HSC70 expression in human HepG2(2.2.15) cells at 3 nM measured up to 72 hrs by Western blot analysis; format: functional, cell-based
[13] = molecular target: Heat shock cognate 71 kDa protein (Homo sapiens) (UniProt P11142); test: Induction of HSC70 chaperone activity in human Huh-luc/neo-ET cells co-transfected with FLAG-tagged CHIP assessed as reduction in HCV RNA NS3 protein expression at 3 nM after 24 hrs; format: cell-based
Outline: (§3)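 Huh-luc/neo-ET replicon cells transiently transfected with FLAG-tagged CHIP plasmid or empty vector and treated with compound for 24 h. HCV RNA and NS3 and NS5A protein levels measured. Representative of more than two independent experiments; two-tailed Student's t-test, p < .05.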

[14] = Effect on […] CHIP expression in human Huh-luc/neo-ET cells at 3 nM after 24 hrs; format: ADME, cell-based; conditions: 0.003 µM
[15] = molecular target: Heat shock cognate 71 kDa protein (Homo sapiens) (UniProt P11142); test: Induction of HSC70 chaperone activity in human Huh-luc/neo-ET cells assessed as reduction in HCV RNA NS5A protein expression at 3 nM after 24 hrs; format: cell-based; outline: as §3
[16] = molecular target: Heat shock cognate 71 kDa protein (Homo sapiens) (UniProt P11142); test: Induction of HSC70 chaperone activity in human Huh-luc/neo-ET cells co-transfected with FLAG-tagged CHIP assessed as reduction in HCV RNA NS5A protein expression at 3 nM after 24 hrs; format: cell-based; outline: as §3
[17] = molecular target: Heat shock cognate 71 kDa protein (Homo sapiens) (UniProt P11142); test: Induction of HSC70 chaperone activity in human Huh-luc/neo-ET cells assessed as reduction in HCV RNA NS3 protein expression at 3 nM after 24 hrs; format: cell-based; outline: as §3

Row | Structure (SMILES) | selectivity ratio [1] | IC50 (HepG2 2.2.15 [2]) | EC10 (Hepatitis B virus) | EC50 (Hepatitis C virus) | IC50 [3] | displacement activity (active/not active) [4] | Activity [5] | other results
1 | COc1ccc2c3c(c4cc(OC)c(OC)cc4c2c1)C[C@H]1CNCCN1C3 (racemic) | 5.46 | 1400 nM | > 500 nM | 183 nM | 1000 nM | – | – | –
2 | COc1cc2c3c(c4cc(OC)c(OC)cc4c2cc1OC)[C@H](O)[C@@H]1CCCN1C3 | 2.89 | 98.9 nM | > 300 nM | 31.5 nM | 91 nM | – | – | –
3 | COc1ccc2c3c(c4cc(OC)c(OC)cc4c2c1)C[C@H]1CC[C@@H](O)CN1C3 (racemic) | 7.1 | 258 nM | > 25 nM | 3 nM | 21.3 nM | inactive | Active | –
4 | COc1ccc2c3c(c4cc(OC)c(OC)cc4c2c1)C[C@H]1CCOCN1C3 (racemic) | 1.54 | 1100 nM | > 500 nM | 651 nM | 1000 nM | – | – | –
5 | COc1ccc2c3c(c4cc(OC)c(OC)cc4c2c1)C[C@H]1CCCCCN1C3 (racemic) | 5.75 | 2700 nM | > 1000 nM | 52.3 nM | 300 nM | – | – | –
6 | COc1ccc2c3c(c4cc(OC)c(OC)cc4c2c1)C[C@H]1C[C@H](O)CCN1C3 | 3.57 | 49 nM | > 5.5 nM | 1.4 nM | 5 nM | Active | Active | Activity [6]: Active; Activity [7]: Active; Activity [8]: Active; Activity [9]: Active; Activity [10]: Active; Activity (Huh-luc/neo-ET): inactive; Activity [11]: Non-Toxic
7 | COc1ccc2c3c(c4cc(OC)c(OC)cc4c2c1)C[C@H]1CN(C2CC2)CN1C3 (racemic) | 1.33 | 820 nM | > 300 nM | 750 nM | 1000 nM | – | – | –
8 | COc1ccc2c3c(c4cc(OC)c(OC)cc4c2c1)C[C@H]1C[C@@H](O)CCN1C3 (racemic) | 8.59 | 134 nM | > 26 nM | 4.9 nM | 42.1 nM | inactive | – | –
9 | COc1ccc2c3c(c4cc(OC)c(OC)cc4c2c1)C[C@H]1CC[C@H](O)CN1C3 (racemic) | 15.2 | 1600 nM | > 3000 nM | 246 nM | 3750 nM | inactive | Active | –
10 | COc1ccc2c3c(c4cc(OC)c(OC)cc4c2c1)C[C@H]1CCOCCN1C3 (racemic) | 7.19 | 4000 nM | > 300 nM | 16.7 nM | 120 nM | – | – | –
11 | COc1ccc2c3c(c4cc(OC)c(OC)cc4c2c1)C[C@H]1CCN(N(C)C)CN1C3 (racemic) | 1.07 | 2400 nM | > 900 nM | 3750 nM | 4000 nM | – | – | –
12 | COc1ccc2c3c(c4cc(OC)c(OC)cc4c2c1)C[C@H]1CCCCN1C3 [CRYPTOPLEURINE] | – | – | > 30 nM | – | – | – | Active | Activity (HepG2 2.2.15 [12]): inactive; Activity [13]: Active; Activity [14]: Non-Toxic; Activity [15]: Active; Activity [16]: Active; Activity [17]: Active; Activity [10]: Active
